Screening data (PubChem BioAssay)
A1 apoptosis 2: blocks A1, raising caspase activity; MEF A1-2A-BIM cells, caspase-Glo luminescence, 3 h; percent of clofoctol response, DMSO zero; caspase activation, % (no concentration beside the values); 24,000 tested, under 10 active; AID 2465; in the data active means caspase activation above about 5.9%; inconclusive means no clear call, values can overlap the other calls; inactive means below about 2.2%
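Test system – A1-2A-BIM-expressing MEF cells · Input – 2500 cells/well · Medium – RPMI-1640 growth medium with 10% FBS · Compound dosing – 50 nL pinned compound · Timing – 3 h compound exposure at 37 °C · Technique – Caspase-Glo luminescence (DEVD substrate) · Evaluation – Caspase-3/7 activity from luminescence increase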
INS-1E rescue: INS-1E beta cell protection from cytokine death | INS-1E cytokine-induced death, ATP luminescence, 48 h; normalised: neutral wells 0, positive control 100 | protection from cytokine-induced ATP loss, % at 10 µM | 0.1% of 20,000 active | AID 488910;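 active means mean replicate protection from cytokine-induced ATP loss at least 50% and at least 75% of replicates each reaching 50%; inconclusive means meets only one of the two criteria, mean or replicate share; inactive means fails both the mean and replicate share criteria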
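Assay system: INS-1E rat cells / Quantity: 8000 cells per well / Medium: RPMI without phenol red, 5% FBS / Probe or stimulus: three-cytokine cocktail (IFN-γ, TNF-α, IL-1β) / Dosing: one compound concentration, pin transfer / Timing: 48 h co-treatment, 10 min post-lysis read / Technique: CellTiter-Glo luminescence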
T cruzi HTS: blocks T. cruzi growth inside host cells. intracellular Trypanosoma cruzi in host cells, plate reader. 4.9% of 22,000 active. activity score (inhibition), % at 5.01 µM; in the data active means activity score above about 55%; inconclusive means no clear call, values can overlap the other calls;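 further: parasites and compound incubated about four days before reading; 0% = median of neutral control wells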
Numbers without * were called inactive; ? = inconclusive; nt = no result shown. Only a selection was taken, and hits are over-represented in it overall.

SMILES	A1 apoptosis 2	INS-1E rescue	T cruzi HTS
COc1ccc(S(=O)(=O)Nc2ccc3c(c2)CC(=O)N([C@@H](C)CO)C[C@@H](C)[C@@H](CN(C)S(=O)(=O)c2ccc(OC)cc2)O3)cc1	-0.1	-4.5	?
C[C@@H]1CN([C@H](C)CO)C(=O)Cc2cc(NC(=O)Nc3ccc(F)cc3)ccc2O[C@@H]1CN(C)Cc1ccc(C(F)(F)F)cc1	1.1	-76.3	60.2*
C[C@@H]1CCCCO[C@@H](CN(C)Cc2ccc(Cl)c(Cl)c2)[C@H](C)CN([C@H](C)CO)C(=O)c2cc(NC(=O)Nc3ccc4c(c3)OCO4)ccc2O1	1.5	nt	nt
C[C@H]1CN([C@@H](C)CO)C(=O)Cc2cc(NC(=O)Nc3ccc(F)cc3)ccc2O[C@H]1CN(C)Cc1ccc2c(c1)OCO2	nt	-2.5	2.6
COc1ccc(NC(=O)Nc2ccc3c(c2)CC(=O)N([C@@H](C)CO)C[C@H](C)[C@H](CN(C)Cc2ccc(C(=O)Nc4ccccc4N)cc2)O3)cc1	-1.1	4.1	45.3
O=C(CCCCCCC(=O)Nc1ccccc1O)N/N=C/c1cc2c(cc1Br)OCO2	-0.2	10.9	8.5
CNC[C@@H]1Oc2ccc(NC(=O)CCC(F)(F)F)cc2CC(=O)N([C@H](C)CO)C[C@H]1C	-0.4	14.8	-27.4
C[C@H]1CN([C@@H](C)CO)C(=O)c2cccc(NS(=O)(=O)c3ccc(Cl)cc3)c2O[C@H]1CN(C)Cc1ccc(Oc2ccccc2)cc1	nt	-20.3	43.5
C[C@H]1CN([C@@H](C)CO)C(=O)Cc2cc(NC(=O)Cc3ccccc3)ccc2O[C@H]1CN(C)Cc1ccc(Cl)c(Cl)c1	0.8	-27.0	56.9*
C[C@H](CO)N1C[C@H](C)[C@H](CN(C)C(=O)Nc2cccc3ccccc23)Oc2ncc(C#CC(C)(C)O)cc2C1=O	nt	nt	-9.1
CC(C)NC(=O)Nc1cccc2c1O[C@@H](CN(C)Cc1ccc(Oc3ccccc3)cc1)[C@H](C)CN([C@H](C)CO)C2=O	0.1	-7.0	56.9*
CCO[C@@H]1OC(C(=O)N2CCN(Cc3ccccc3)CC2)=C[C@H](C(C)(C)C)[C@H]1CCCO	-0.5	nt	nt
O=C(NO)c1cccc(C(=O)N/N=C/c2ccc3ccccc3n2)c1	-3.4	-11.9	-11.5
C[C@@H]1CN([C@H](C)CO)C(=O)Cc2cc(NC(=O)C3CCCCC3)ccc2O[C@H]1CN(C)Cc1ccc(-c2ccccc2)cc1	0.5	-27.4	57.4*
C[C@@H]1CCCCO[C@@H](CN(C)Cc2ccncc2)[C@@H](C)CN([C@H](C)CO)C(=O)c2cc(NC(=O)Nc3ccc(C(F)(F)F)cc3)ccc2O1	nt	-3.1	57.4*
N#Cc1ccc(/C=N/NC(=O)c2ccccn2)cc1	-9.1	-14.7	-11.5
CC(C)(C)OC(=O)N1CCC[C@H]1/C=N/NC(=O)CCCCC(=O)NO	nt	1.5	-3.7
C[C@H]1CN([C@@H](C)CO)C(=O)Cc2cc(NC(=O)Cc3cn(C)c4ccccc34)ccc2O[C@H]1CN(C)Cc1ccc(C(=O)Nc2ccccc2N)cc1	nt	11.7	66.2*
C[C@@H]1CCCCO[C@@H](CN(C)Cc2ccc(C(F)(F)F)cc2)[C@@H](C)CN([C@H](C)CO)C(=O)c2cc(NS(=O)(=O)c3cccs3)ccc2O1	nt	-74.4	63.7*
C[C@@H]1CN([C@@H](C)CO)C(=O)c2cccc(NC(=O)CCCCCC(=O)Nc3ccccc3N)c2O[C@H]1CN(C)S(=O)(=O)c1ccc(F)cc1	nt	-14.5	-6.2
C[C@@H]1CN([C@@H](C)CO)C(=O)c2cc(NC(=O)Nc3ccc4c(c3)OCO4)ccc2O[C@H]1CN(C)Cc1ccc(C(=O)Nc2ccccc2N)cc1	0.1	-18.7	54.9
Cc1noc(C)c1S(=O)(=O)Nc1ccc2c(c1)CC(=O)N([C@@H](C)CO)C[C@@H](C)[C@@H](CN(C)Cc1ccc(C(=O)Nc3ccccc3N)cc1)O2	nt	-4.7	71.0*
COc1ccc(/C=N/NC(=O)c2ccccn2)c(O)c1	-12.6	-118.8	34.7
Cc1noc(C)c1S(=O)(=O)Nc1ccc2c(c1)C(=O)N([C@H](C)CO)C[C@H](C)[C@H](CN(C)Cc1ccc(-c3ccccc3)cc1)O2	-0.2	-16.8	65.3*
O=C(NO)c1cccc(C(=O)N/N=C/c2ccc(F)c(Oc3ccccc3)c2)c1	nt	5.7	-37.4
SMILES	A1 apoptosis 2	INS-1E rescue	T cruzi HTS
O=C(NO)c1ccc(C(=O)N/N=C/c2ccoc2)cc1	0.3	5.7	1.4
Cc1noc(C)c1NC(=O)Nc1cccc2c1O[C@@H](CN(C)S(C)(=O)=O)[C@H](C)CN([C@H](C)CO)C2=O	nt	3.8	-34.5
Cc1noc(C)c1S(=O)(=O)N(C)C[C@@H]1OCCCC[C@H](C)Oc2ccc(NC(=O)Cc3ccccc3)cc2C(=O)N([C@@H](C)CO)C[C@H]1C	-0.1	nt	nt
COc1ccc(Br)cc1/C=N/NC(=O)CCCCCCC(=O)Nc1ccccc1O	1.4	11.2	3.4
C[C@H](CO)N1C[C@H](C)[C@@H](CN(C)Cc2ccc3c(c2)OCO3)Oc2c(NC(=O)Nc3ccc(F)cc3)cccc2C1=O	-0.3	-8.0	59.7*
C[C@@H]1CN([C@@H](C)CO)C(=O)c2cccc(NC(=O)c3nc4ccccc4s3)c2O[C@@H]1CN(C)Cc1ccc(C(=O)Nc2ccccc2N)cc1	nt	29.7	?
O=C(CCCCCCC(=O)Nc1ccccc1O)N/N=C/c1cc(Br)cc([N+](=O)[O-])c1O	-1.3	-13.2	6.6
C[C@@H]1CN([C@H](C)CO)C(=O)Cc2cc(N(C)C)ccc2O[C@@H]1CN(C)Cc1ccc(C(F)(F)F)cc1	-0.8	-1.2	-4.4
Cc1ccc(S(=O)(=O)N(C)C[C@@H]2Oc3c(NC(=O)c4ccc(-c5nccs5)cc4)cccc3C(=O)N([C@H](C)CO)C[C@@H]2C)cc1	-0.2	2.7	71.1*
C=CCOC(=O)[C@H]1[C@@H]2C(=O)O[C@@H](c3ccccc3)[C@@H](c3ccccc3)N2[C@@H](c2ccc(OCCOC(=O)[C@@H]3C[C@@H]4C(=O)NCC(=O)N4[C@@H]3c3ccc(O)cc3)cc2)[C@]12C(=O)Nc1ccccc12	0.6	nt	nt
C[C@H](CO)N1C[C@H](C)[C@H](CN(C)Cc2ccc(C(=O)Nc3ccccc3N)cc2)Oc2ccc(N(C)C)cc2CC1=O	nt	65.2*	59.0*
C[C@@H]1CN([C@H](C)CO)C(=O)Cc2cc(NC(=O)Nc3ccc(C(F)(F)F)cc3)ccc2O[C@H]1CN(C)Cc1ccccc1	nt	-8.2	72.5*
C[C@@H]1CN([C@@H](C)CO)C(=O)Cc2cc(NC(=O)Nc3ccc(C(F)(F)F)cc3)ccc2O[C@H]1CN(C)Cc1ccc(C(F)(F)F)cc1	0.2	nt	nt
CC(C)(C)NC(=O)C(OC(=O)c1ccccc1)c1ccco1 (stereo not given)	0.1	nt	nt
O=C(N/N=C/C1CCCCC1)c1ccccc1O	nt	-20.2	-43.0
CC(C)(C)OC(=O)N1CCC[C@H]1/C=N/NC(=O)CCCCCCC(=O)O	nt	2.6	-10.4
Cc1nnc(Sc2ccc(/C=N/NC(=O)CCCCC(=O)NO)o2)n1C	-0.5	8.6	-2.2
C[C@@H]1CN([C@H](C)CO)C(=O)c2cc(NC(=O)Nc3ccc(C(F)(F)F)cc3)ccc2O[C@@H]1CN(C)C(=O)Nc1ccc(C(F)(F)F)cc1	nt	-14.6	41.2
C[C@H](CO)N1C[C@H](C)[C@@H](CN(C)Cc2ccc(C(=O)Nc3ccccc3N)cc2)Oc2ccc(NC(=O)C3CC3)cc2CC1=O	-0.4	nt	nt
C[C@H]1CN([C@@H](C)CO)C(=O)c2cc(NC(=O)Nc3ccc(C(F)(F)F)cc3)ccc2O[C@H]1CN(C)Cc1ccc(C(F)(F)F)cc1	-0.4	-14.4	?
C[C@@H]1CN([C@@H](C)CO)C(=O)Cc2cc(NC(=O)Nc3ccc4c(c3)OCO4)ccc2O[C@@H]1CN(C)Cc1ccc(-c2ccccc2)cc1	0.8	-3.7	63.8*
